How the values were obtained:
[1] = Metabolic stability in rat liver microsomes assessed as compound remaining at 5 uM after 30 mins; type: ADME, Microsome; conditions: read-out: Stability
[2] = system: Mus musculus; assay: Antidiuretic activity in mouse assessed as reduction in urine osmolality at 400 ug, ip administered 1 hr followed by dDAVP administration (reference value: >3 Osm/kg); type: functional
[3] = species: Homo sapiens; assay: Inhibition of UT-B-mediated urea transport in human erythrocytes incubated for 10 mins prior to urea addition by Stopped-flow light scattering assay; type: cell-based
Method in brief: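 Human venous blood in heparin, kept at 4 °C and used within 48 h, diluted in PBS to ~0.5% hematocrit. Inhibitor for 10 min, then mixed 1:1 in stopped-flow to impose a 100 mM inward urea gradient. Cell swelling followed as 90° scattered light at 530 nm. Urea permeability and % inhibition computed.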

[4] = Half life in rat liver microsomes at 5 uM; type: ADME, Microsome
[5] = system: Kidney; assay: Drug uptake in mouse kidney at 400 ug, ip administered as bolus dose; type: ADME, organism-based; conditions: in vivo, read-out: Drug uptake
[6] = Drug excretion in mouse urine at 400 ug, ip administered as bolus dose; type: ADME, organism-based; conditions: in vivo
[7] = system: Blood; assay: Drug uptake in mouse blood at 200 ug, ip at 6 hrs; type: ADME, organism-based; conditions: in vivo
Method in brief: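 Mice (8–10 weeks, 25–35 g) received 200 μg of each of two inhibitors together by ip injection in DMSO/Tween-80/PEG400 formulation. Blood taken at 6 h, diluted with equal volume of water, extracted with ethyl acetate, LC/MS against standards. SE, 3 mice.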

remaining at 0.5 h, 5 µM [1] [%]	SMILES	also measured
6	COc1ccc(S(=O)(=O)c2nnn3c2nc(NCc2cccs2)c2sccc23)cc1	
< 5	CC(C)c1ccc(S(=O)(=O)c2nnn3c2nc(NCc2cccs2)c2sccc23)cc1	
99	O=S(=O)(c1ccc(C(F)(F)F)cc1)c1nnn2c1nc(NCc1cccs1)c1sccc12	
< 5	O=S(=O)(c1cccs1)c1nnn2c1nc(NCc1cccs1)c1sccc12	
27	O=S(=O)(c1ccc(F)cc1)c1nnn2c1nc(NCc1cccs1)c1sccc12	
95	O=S(=O)(c1ccc(OC(F)(F)F)cc1)c1nnn2c1nc(NCc1cccs1)c1sccc12	
60	O=S(=O)(c1ccc(Br)cc1)c1nnn2c1nc(NCc1cccs1)c1sccc12	

Further lines, the molecule ahead of its results:

SMILES	remaining at 0.5 h, 5 µM [1] [%]	also measured
COc1ccc(CNc2nc3c(S(=O)(=O)c4ccc(C(C)C)cc4)nnn3c3ccsc23)cc1	7	
CC(F)(F)c1ccc(S(=O)(=O)c2nnn3c2nc(NCc2cccs2)c2sccc23)cc1	96	Activity [2]: 0.5 Osm/kg; inhibition [3]: Dose-dependent effect; half-life at 5 µM [4]: 2 h; concentration [5]: > 1000 nM; Drug excretion [6]: > 1 µM; Drug uptake [7]: Active
CC(C)c1ccc(S(=O)(=O)c2nnn3c2nc(NCc2ccco2)c2sccc23)cc1	> 99	
CC(C)c1ccc(S(=O)(=O)c2nnn3c2nc(NCc2cccc4ccccc24)c2sccc23)cc1	45	
CCc1ccc(S(=O)(=O)c2nnn3c2nc(NCc2cccs2)c2sccc23)cc1	< 5	half-life at 5 µM [4]: 0.0467 h; Drug uptake [7]: Active

Source: ChEMBL document CHEMBL2163305, “Nanomolar potency and metabolically stable inhibitors of kidney urea transporter UT-B” (J Med Chem, 2012)
